Measurements reported in ChEMBL document CHEMBL1155465, “"Viologen" dendrimers as antiviral agents: the effect of charge number and distance” (J Med Chem, 2010).

Tests used:
[1] = tested on: Vesicular stomatitis virus; experiment: Antiviral activity against VSV infected in human E6SM cell assessed as inhibition of virus-induced cytopathicity; assay type: functional, organism-based
[2] = tested on: Human immunodeficiency virus; experiment: Antiviral activity against HIV S056 infected in human A72 Jurkat cells assessed as inhibition of GFP expression after 48 hrs by flow cytometry; assay type: functional, organism-based; conditions: Human immunodeficiency virus 1, S056, Jurkat
How it was run: (§1)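 Acutely infected A72 Jurkat cells. EC50 (μg/mL) is the concentration giving 50% inhibition of GFP expression relative to drug-free infection. CC50 is 50% reduction in cell viability. SI = CC50/EC50. Mean ± SD of ≥2 experiments.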

Reovirus sp. = experiment: Antiviral activity against Reovirus infected in african green monkey Vero cells assessed as inhibition of virus-induced cytopathicity; assay type: functional, organism-based
Human alphaherpesvirus 1 [3] = experiment: Antiviral activity against HSV1 KOS infected in human E6SM cell assessed as inhibition of virus-induced cytopathicity; assay type: functional, organism-based; conditions: Human alphaherpesvirus 1, KOS
Punta Toro virus = experiment: Antiviral activity against Punta Toro virus infected in african green monkey Vero cells assessed as inhibition of virus-induced cytopathicity; assay type: functional, organism-based
[4] = tested on: Human immunodeficiency virus 1; experiment: Antiviral activity against HIV1 NL4-3 pseudotyped with VSV-G envelope infected in human C8166 cells assessed as inhibition of GFP expression after 48 hrs by flow cytometry; assay type: functional, organism-based
How it was run: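 VSV-G-pseudotyped (env-deficient) GFP-encoding NL4.3 taken from transfection supernatant at 60 h and clarified at 450g for 10 min. Used to infect 3 × 10⁴ C8166 cells (RPMI 1640, 10% FCS) with graded compound concentrations. GFP expression read by flow cytometry 48 h post-infection, with the no-compound infection control set as 100%.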

[5] = tested on: Human immunodeficiency virus 1; experiment: Antiviral activity against HIV1 NL4-3 infected in human A72 Jurkat cells assessed as inhibition of GFP expression after 48 hrs by flow cytometry; assay type: functional, organism-based; conditions: Human immunodeficiency virus 1, NL4-3, Jurkat; how it was run: as §1
[6] = tested on: Human immunodeficiency virus; experiment: Antiviral activity against AZT-resistant HIV infected in human A72 Jurkat cells assessed as inhibition of GFP expression after 48 hrs by flow cytometry; assay type: functional, organism-based; conditions: Human immunodeficiency virus 1, Jurkat; how it was run: as §1
[7] = tested on: Human immunodeficiency virus 2; experiment: Antiviral activity against HIV2 ROD infected in human A72 Jurkat cells assessed as inhibition of GFP expression after 48 hrs by flow cytometry; assay type: functional, organism-based; conditions: Human immunodeficiency virus 2, ISOLATE ROD; how it was run: as §1
Human alphaherpesvirus 1 [8] = experiment: Antiviral activity against TK-deficient acyclovir-resistant HSV1 KOS infected in human E6SM cell assessed as inhibition of virus-induced cytopathicity; assay type: functional, organism-based; conditions: Human alphaherpesvirus 1, KOS
Human respirovirus 3 = experiment: Antiviral activity against Parainfluenza virus 3 infected in african green monkey Vero cells assessed as inhibition of virus-induced cytopathicity; assay type: functional, organism-based; conditions: Human respirovirus 3, Vero
[9] = tested on: Human immunodeficiency virus 1; experiment: Antiviral activity against HIV1 3B infected in human PBMC assessed as inhibition of viral p24 antigen production by ELISA; assay type: functional, organism-based; conditions: Human immunodeficiency virus 1, 3B
How it was run: (§2)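 PBMCs infected with HIV-1 IIIB and cultured with a range of compound concentrations. EC50 is 50% inhibition of supernatant p24 core antigen (ELISA) relative to drug-free culture. CC50 is 50% reduction in cell viability. SI = CC50/EC50. Mean ± SD of ≥2 experiments.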

[10] = Cytotoxicity against human E6SM cells by MTT assay; assay type: cell-based
[11] = tested on: Respiratory syncytial virus; experiment: Antiviral activity against RSV infected in human HeLa cell assessed as inhibition of virus-induced cytopathicity; assay type: functional, organism-based
[12] = tested on: Human immunodeficiency virus 1; experiment: Antiviral activity against HIV1 3B infected in human MT4 cells after 5 days by MTT assay; assay type: functional, organism-based; conditions: Human immunodeficiency virus 1, 3B, MT4, 120 h
How it was run: (§3)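 MT-4 cells in RPMI 1640 with 10% heat-inactivated FCS, 2 mM L-glutamine, 0.1% bicarbonate and gentamicin, seeded at 6 × 10⁵ cells/mL final with virus or mock infection. Viability read by MTT after 5 days at 540 and 690 nm, using the median OD of three wells. CC50 is 50% loss of mock-infected OD540. EC50 is 50% inhibition of virus-induced CPE. SI = CC50/EC50. Mean ± SD of ≥2 experiments.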

[13] = tested on: Human immunodeficiency virus; experiment: Antiviral activity against HIV S07 infected in human A72 Jurkat cells assessed as inhibition of GFP expression after 48 hrs by flow cytometry; assay type: functional, organism-based; conditions: Human immunodeficiency virus 1, S07, Jurkat; how it was run: as §1
[14] = Cytotoxicity against human Jurkat A72 cells by MTT assay; assay type: cell-based; how it was run: as §1
[15] = Selectivity index, ratio of CC50 for human MT4 cells to EC50 for HIV1 3B; assay type: toxicity, cell-based; conditions: read-out: Ratio CC50/EC50; how it was run: as §3
[16] = Selectivity index, ratio of CC50 for human Jurkat A72 cells to EC50 for HIV1 3B; assay type: toxicity, cell-based; conditions: read-out: Ratio CC50/EC50; how it was run: as §1
[17] = tested on: Human immunodeficiency virus 2; experiment: Antiviral activity against HIV2 ROD infected in human MT4 cells after 5 days by MTT assay; assay type: functional, organism-based; conditions: Human immunodeficiency virus 2, ISOLATE ROD, MT4, 120 h; how it was run: as §3
[18] = Selectivity index, ratio of CC50 for human PBMC to EC50 for HIV1 3B; how it was run: as §2
Sindbis virus = experiment: Antiviral activity against Sindbis virus infected in african green monkey Vero cells assessed as inhibition of virus-induced cytopathicity; assay type: functional, organism-based
Human alphaherpesvirus 2 = experiment: Antiviral activity against HSV2 G infected in human E6SM cell assessed as inhibition of virus-induced cytopathicity; assay type: functional, organism-based; conditions: Human alphaherpesvirus 2, strain G
[19] = tested on: Human immunodeficiency virus 1; experiment: Antiviral activity against HIV1 3B infected in human A72 Jurkat cells assessed as inhibition of GFP expression after 48 hrs by flow cytometry; assay type: functional, organism-based; conditions: Human immunodeficiency virus 1, 3B; how it was run: as §1
[20] = Cytotoxicity against human PBMC after 5 days by MTT assay; assay type: cell-based; how it was run: as §2
[21] = tested on: Human immunodeficiency virus; experiment: Antiviral activity against HIV SO6141 infected in human MT4 cells after 5 days by MTT assay; assay type: functional, organism-based; conditions: Human immunodeficiency virus 1, SO6141, MT4, 120 h; how it was run: as §3
[22] = tested on: Simian immunodeficiency virus; experiment: Antiviral activity against SIV MAC251 infected in human MT4 cells after 5 days by MTT assay; assay type: functional, organism-based; conditions: MAC251, MT4, 120 h; how it was run: as §3
[23] = tested on: Human immunodeficiency virus; experiment: Antiviral activity against HIV S067 infected in human A72 Jurkat cells assessed as inhibition of GFP expression after 48 hrs by flow cytometry; assay type: functional, organism-based; conditions: Human immunodeficiency virus 1, S067, Jurkat; how it was run: as §1
Vaccinia virus = experiment: Antiviral activity against Vaccina virus infected in human E6SM cell assessed as inhibition of virus-induced cytopathicity; assay type: functional, organism-based; conditions: Orthopoxvirus vaccinia
[24] = Cytotoxicity against human HeLa cells by MTT assay; assay type: cell-based
[25] = Cytotoxicity against african green monkey Vero cells by MTT assay; assay type: cell-based; conditions: chlorocebus sabaeus
[26] = tested on: Human immunodeficiency virus 1; experiment: Antiviral activity against HIV1 3B infected in human MT4 cells assessed as time-of-addition prolongation at 100 ug/ml after 31 hrs post infection by ELISA; assay type: functional
How it was run: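 Time-of-addition: MT-4 cells infected with HIV-1 IIIB at moi 0.5 for a 1 h adsorption, then plated at 45000 cells/well at 37 °C. Compound added at 0, 1, 2, 3, 4, 5, 6, 7, 8, 24 or 25 h post-infection. Supernatant p24 antigen measured by ELISA at 31 h post-infection.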

[27] = tested on: Vesicular stomatitis virus; experiment: Antiviral activity against VSV infected in human HeLa cell assessed as inhibition of virus-induced cytopathicity; assay type: functional, organism-based
[28] = Cytotoxicity against human MT4 cells after 5 days by MTT assay; assay type: cell-based; how it was run: as §3

**Q.** Which EC50 [1] does the source give for CC[n+]1ccc(-c2cc[n+](Cc3cc(Cc4ccc(-c5cc[n+](Cc6cc(C[n+]7ccc(-c8cc[n+](Cc9cc(C[n+]%10ccc(-c%11cc[n+](CC)cc%11)cc%10)cc(C[n+]%10ccc(-c%11cc[n+](CC)cc%11)cc%10)c9)cc8)cc7)cc(C[n+]7ccc(-c8cc[n+](Cc9cc(C[n+]%10ccc(-c%11cc[n+](CC)cc%11)cc%10)cc(C[n+]%10ccc(-c%11cc[n+](CC)cc%11)cc%10)c9)cc8)cc7)c6)cc5)cc4)cc(C[n+]4ccc(-c5cc[n+](CC)cc5)cc4)c3)cc2)cc1.F[P-](F)(F)(F)(F)F.F[P-](F)(F)(F)(F)F.F[P-](F)(F)(F)(F)F.F[P-](F)(F)(F)(F)F.F[P-](F)(F)(F)(F)F.F[P-](F)(F)(F)(F)F.F[P-](F)(F)(F)(F)F.F[P-](F)(F)(F)(F)F.F[P-](F)(F)(F)(F)F.F[P-](F)(F)(F)(F)F.F[P-](F)(F)(F)(F)F.F[P-](F)(F)(F)(F)F.F[P-](F)(F)(F)(F)F.F[P-](F)(F)(F)(F)F.F[P-](F)(F)(F)(F)F.F[P-](F)(F)(F)(F)F.F[P-](F)(F)(F)(F)F here?
**A.** > 50 µg/mL

**Q.** And the EC50 [2]?
**A.** < 2 µg/mL

**Q.** What about the EC50 (Reovirus sp.) of the same molecule?
**A.** > 50 µg/mL

**Q.** And the EC50 (Human alphaherpesvirus 1 [3])?
**A.** 2 µg/mL

**Q.** And the EC50 (Punta Toro virus)?
**A.** > 50 µg/mL

**Q.** What about the inhibition [4] of the same molecule?
**A.** Dose-dependent effect

**Q.** What about the EC50 [5] of the same molecule?
**A.** < 0.2 µg/mL

**Q.** What about the EC50 [6] of the same molecule?
**A.** 5.9 µg/mL

**Q.** And the EC50 [7]?
**A.** 21.5 µg/mL

**Q.** What about the EC50 (Human alphaherpesvirus 1 [8]) of the same molecule?
**A.** 10 µg/mL

**Q.** And the EC50 (Human respirovirus 3)?
**A.** > 50 µg/mL

**Q.** And the EC50 [9]?
**A.** 1.62 µg/mL

**Q.** And the MCC [10]?
**A.** > 50 µg/mL

**Q.** What about the EC50 [11] of the same molecule?
**A.** 50 µg/mL

**Q.** What about the EC50 [12] of the same molecule?
**A.** 260 nM

**Q.** And the EC50 [13]?
**A.** < 0.2 µg/mL

**Q.** And the CC50 [14]?
**A.** 102 µg/mL

**Q.** And the selectivity ratio [15]?
**A.** 75.8

**Q.** And the selectivity ratio [16]?
**A.** 149

**Q.** What about the EC50 [17] of the same molecule?
**A.** > 19700 nM

**Q.** What about the “Ratio CC50/EC50” value [18] of the same molecule?
**A.** 2.5

**Q.** And the EC50 (Sindbis virus)?
**A.** > 50 µg/mL

**Q.** And the EC50 (Human alphaherpesvirus 2)?
**A.** 10 µg/mL

**Q.** And the EC50 [19]?
**A.** 0.685 µg/mL

**Q.** What about the CC50 at 120 h [20] of the same molecule?
**A.** 4.04 µg/mL

**Q.** And the EC50 [21]?
**A.** ≥ 1550 nM

**Q.** What about the EC50 [22] of the same molecule?
**A.** 460 nM

**Q.** And the EC50 [23]?
**A.** < 0.2 µg/mL

**Q.** And the EC50 (Vaccinia virus)?
**A.** > 50 µg/mL

**Q.** What about the MCC [24] of the same molecule?
**A.** > 50 µg/mL

**Q.** And the MCC [25]?
**A.** > 50 µg/mL

**Q.** What about the Time [26] of the same molecule?
**A.** 1 h

**Q.** And the EC50 [27]?
**A.** > 50 µg/mL

**Q.** What about the CC50 at 120 h [28] of the same molecule?
**A.** 19700 nM
